According to ChEMBL document CHEMBL1641572, “Vasorelaxant effect of flavonoids through calmodulin inhibition: Ex vivo, in vitro, and in silico approaches” (Bioorg Med Chem, 2011):
The source made the active and inactive calls. The calls are words filed in the database; no cut-off is given here.

Assays:
Calmodulin-1 [1] = target: T1, Calmodulin-1 (Homo sapiens, UniProt P0DP23); assay: Inhibition of human recombinant calmodulin assessed as inhibition of calmodulin-sensitive cAMP phosphodiesterase activation after 15 mins by spectrophotometric analysis
Aorta [2] = assay: Vasorelaxant activity in Wistar rat endothelium-denuded thoracic aortic ring assessed as inhibition of noradrenaline-induced contraction treated after noradrenaline challenge measured after 60 mins relative to control; assay type: functional; settings: 1 h
Aorta [3] = assay: Vasorelaxant activity in Wistar rat endothelium-intact thoracic aortic ring assessed as inhibition of noradrenaline-induced contraction treated after noradrenaline challenge measured after 60 mins relative to control; assay type: functional; settings: 1 h
Calmodulin-1 [4] = target: T1, Calmodulin-1; assay: Ratio of chlorpromazine IC50 to compound IC50 for human recombinant calmodulin
Aorta [5] = assay: Vasorelaxant activity in Wistar rat endothelium-denuded thoracic aortic ring assessed as inhibition of noradrenaline-induced contraction treated after noradrenaline challenge measured after 60 mins; assay type: functional, tissue-based; settings: for IC50: 1 h
Outline: (§1)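 Thoracic aortic rings (3–5 mm) from Wistar rats (200–300 g), endothelium intact or manually removed, were held in Krebs at 37 °C gassed O2/CO2 (9:1) at 3.0 g resting tension. Three NA (0.1 µM) primings were given; endothelium status was checked by carbachol (1 µM) relaxation. Rings precontracted with NA received compounds in quarter-log cumulative concentrations under isometric recording. n=6 animals.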

Aorta [6] = assay: Vasorelaxant activity in Wistar rat endothelium-intact thoracic aortic ring assessed as inhibition of noradrenaline-induced contraction treated after noradrenaline challenge measured after 60 mins; assay type: functional, tissue-based; settings: for IC50: 1 h; outline: as §1
Aorta [7] = assay: Vasorelaxant activity in Wistar rat endothelium-denuded thoracic aortic ring assessed as inhibition of noradrenaline-induced contraction treated after noradrenaline challenge measured after 60 mins in presence of chlorpromazine; assay type: functional, tissue-based
Outline: (§2)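 Rat aortic rings (endothelium intact or denuded) in 37 °C Krebs under 3.0 g tension were preincubated with chlorpromazine (1 µM). They were then contracted with NA, and compound was added in quarter-log cumulative concentrations while isometric tension was recorded. n=6 animals.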

Aorta [8] = assay: Vasorelaxant activity in Wistar rat endothelium-intact thoracic aortic ring assessed as inhibition of noradrenaline-induced contraction treated after noradrenaline challenge measured after 60 mins in presence of chlorpromazine; assay type: functional, tissue-based; outline: as §2
Calmodulin-1 [9] = target: T1, Calmodulin-1; assay: Inhibition of calmodulin assessed as inhibition of calmodulin-calcium-[…] complex formation
Calmodulin-1 [10] = target: T1, Calmodulin-1; assay: Inhibition of calmodulin assessed as inhibition of calmodulin-calcium-PDE1 complex formation
Outline: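 Human recombinant CaM (0.08 µg) was preincubated 30 min with 0.015 units bovine-brain PDE1 and 0.063 units 5'-nucleotidase in Tris–HCl/imidazole buffer with Mg acetate, 2.5 mM CaCl2 and BSA, pH 7.0. Compounds at 0.5–65 µM in ACN/water (1:1) were added for 30 min. cAMP started a 15-min reaction, and malachite green read phosphate at 700 nm. IC50 came from hyperbolic fit, n≥6.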

O=C1C[C@@H](c2ccc(O)cc2)Oc2cc(O)cc(O)c21
inhibition (Calmodulin-1 [1]): Dose-dependent effect

O=c1cc(-c2ccccc2)oc2cc(O)ccc12 [7-HYDROXYFLAVONE]
Emax (Aorta [2]): 40.4%
Emax (Aorta [3]): 80.6%
Ratio IC50 (Calmodulin-1 [4]): 0.54
inhibition (Aorta [5]): Dose-dependent effect
IC50 (Aorta [5]): 167 µM
IC50 (Calmodulin-1 [1]): 37.1 µM
inhibition (Calmodulin-1 [1]): Dose-dependent effect
inhibition (Aorta [6]): Dose-dependent effect
IC50 (Aorta [6]): 37.8 µM

O=c1cc(-c2ccccc2)oc2ccc(O)cc12 [6-HYDROXYFLAVONE]
Activity (Aorta [7]): Active
Emax (Aorta [2]): 51.8%
Activity (Aorta [8]): Active
Emax (Aorta [3]): 105%
Ratio IC50 (Calmodulin-1 [4]): 3.89
inhibition (Aorta [5]): Dose-dependent effect
IC50 (Aorta [5]): 112 µM
IC50 (Calmodulin-1 [1]): 5.17 µM
inhibition (Calmodulin-1 [1]): Dose-dependent effect
inhibition (Aorta [6]): Dose-dependent effect
IC50 (Aorta [6]): 20.8 µM

O=c1c(O)c(-c2ccc(O)c(O)c2)oc2cc(O)cc(O)c12 [QUERCETIN]
Emax (Aorta [2]): 43.2%
Emax (Aorta [3]): 83.2%
Ratio IC50 (Calmodulin-1 [4]): 2.82
inhibition (Aorta [5]): Dose-dependent effect
IC50 (Aorta [5]): 222 µM
IC50 (Calmodulin-1 [1]): 13 µM
inhibition (Calmodulin-1 [1]): Dose-dependent effect
inhibition (Aorta [6]): Dose-dependent effect
IC50 (Aorta [6]): 162 µM

O=c1cc(-c2ccccc2)oc2ccccc12 [FLAVONE]
Emax (Aorta [2]): 81%
Emax (Aorta [3]): 98.6%
Ratio IC50 (Calmodulin-1 [4]): 0.34
inhibition (Aorta [5]): Dose-dependent effect
IC50 (Aorta [5]): 203 µM
IC50 (Calmodulin-1 [1]): 102 µM
inhibition (Calmodulin-1 [1]): Dose-dependent effect
inhibition (Aorta [6]): Dose-dependent effect
IC50 (Aorta [6]): 46 µM

COc1ccc([C@@H]2CC(=O)c3c(O)cc(O[C@@H]4O[C@H](CO[C@@H]5O[C@@H](C)[C@H](O)[C@@H](O)[C@H]5O)[C@@H](O)[C@H](O)[C@H]4O)cc3O2)cc1O [HESPERIDIN]
IC50 (Calmodulin-1 [9]): 70 µM
IC50 (Calmodulin-1 [10]): 74 µM

O=c1c(O)c(-c2ccccc2)oc2ccccc12 [FLAVONOL]
Emax (Aorta [2]): 29.8%
Emax (Aorta [3]): 67.8%
Ratio IC50 (Calmodulin-1 [4]): 0.36
inhibition (Aorta [5]): Dose-dependent effect
IC50 (Aorta [5]): 248 µM
IC50 (Calmodulin-1 [1]): 55.2 µM
inhibition (Calmodulin-1 [1]): Dose-dependent effect
inhibition (Aorta [6]): Dose-dependent effect
IC50 (Aorta [6]): 204 µM

COC(=O)C1=C(C)NC(C)=C(C(=O)OC)C1c1ccccc1[N+](=O)[O-] [NIFEDIPINE]
Emax (Aorta [2]): 102%
IC50 (Aorta [5]): 0.02 µM

C[N+](C)(C)CCOC(N)=O [CARBACHOL]
Emax (Aorta [3]): 88.6%
IC50 (Aorta [6]): 0.79 µM

O=c1cc(-c2ccccc2)oc2cc(O)cc(O)c12 [CHRYSIN]
Emax (Aorta [2]): 16%
Emax (Aorta [3]): 44.8%
Ratio IC50 (Calmodulin-1 [4]): 1.03
inhibition (Aorta [5]): Dose-dependent effect
IC50 (Aorta [5]): 107 µM
IC50 (Calmodulin-1 [1]): 33.4 µM
inhibition (Calmodulin-1 [1]): Dose-dependent effect
inhibition (Aorta [6]): Dose-dependent effect
IC50 (Aorta [6]): 75.7 µM
